Results on 20 compounds are retold here after ChEMBL document CHEMBL1142665, “Synthesis and cytotoxic evaluation of novel spirohydantoin derivatives of the dihydrothieno[2,3-b]naphtho-4,9-dione system” (J Med Chem, 2005).

One assay has as its system SW-620. Kind of assay: Inhibitory concentration against SW 620 human colon carcinoma cell line. The class given is functional, cell-based. In outline: (§1)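 Monolayer cultures in RPMI-1640 with 10% FBS; sensitive lines from ATCC, drug-resistant sublines from Istituto Tumori of Milan. Cells seeded at about 10% confluency and allowed 24 h to attach and recover. Exposed to varying drug concentrations for 24 h at 37 °C under 5% CO2, washed, then grown 48 h drug-free. Vehicle-matched controls. SRB read-out as %T/C. IC50 taken from dose/effect curve. Triplicate wells, mean of ≥3 independent experiments.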

Assay [1] concerns MCF7. The experiment in a line: Inhibitory concentration against MCF-7 human breast carcinoma cell line. The class given is functional, cell-based. The procedure, abridged:
as §1

The next assay has as its system A2780cisR. Kind of assay: Inhibitory concentration against A2780 ovarian carcinoma resistant to cisplatin. The following applies: Homo sapiens. The class given is functional, cell-based. The procedure, abridged:
as §1

Assay [2] in a line: Inhibitory concentration against MeVo melanoma cell line. Format: functional, Homo sapiens. In outline: as §1
The test system of a further assay is KB. The experiment in a line: Inhibitory concentration against KB epidermal carcinoma cell line. Format: functional, cell-based. The following applies: Homo sapiens. In outline:
as §1

The test system of assay [3] is A2780. Kind of assay: Inhibitory concentration against A2780 ovarian carcinoma cell line. The class given is functional, cell-based. The following applies: Homo sapiens. In outline:
as §1

The test system of a further assay is NCI-H460. Kind of assay: Inhibitory concentration against NCI-H460 lung carcinoma cell line. The class given is functional, cell-based. The following applies: Homo sapiens. In outline: as §1
The next assay has as its system LoVo. Kind of assay: Inhibitory concentration against LoVo colon carcinoma cell line. The class given is functional, cell-based. The following applies: Homo sapiens. The procedure, abridged: as §1
For a further assay, the system named is HEp-2. The experiment in a line: Inhibitory concentration against Hep-2 epidermal carcinoma cell line. The class given is functional, cell-based. The conditions noted are these: Homo sapiens. In outline:
as §1

Another assay relates to A549. The experiment in a line: Inhibitory concentration against A549 lung carcinoma cell line. The following applies: Homo sapiens. Format: functional, cell-based. In outline:
as §1

Assay [4] deals with A2780. The experiment in a line: Inhibitory concentration against A2780 ovarian carcinoma resistant to doxorubicin. Format: functional, cell-based. The conditions noted are these: Homo sapiens. The procedure, abridged:
as §1

The test system of assay [5] is MCF7. The experiment in a line: Inhibitory concentration against MCF-7 human breast carcinoma resistant to doxorubicin. Format: functional, cell-based. In outline: as §1

The structures appear in SMILES notation.

A word on the IC50: it is the concentration needed to halve the response being measured. High values mean lower potency, low ones higher potency. `O=C1C2=C(C(=O)c3ccccc31)C1(CS2)NC(=O)N(CCCO)C1=O` (configuration not stated): the IC50 in the assay with SW-620 (Homo sapiens, SW-620) amounted to 0.119 µM; in the assay with MCF7 [1] (Homo sapiens, MCF7), 0.04 µM.

With `CCCN1C(=O)NC2(CSC3=C2C(=O)c2ccccc2C3=O)C1=O` (configuration not stated), the IC50 was determined as 0.379 µM in the assay on SW-620 (Homo sapiens, SW-620) and 0.104 µM with MCF7 [1] (Homo sapiens, MCF7).

`NCCCCN1C(=O)NC2(CSC3=C2C(=O)c2ccccc2C3=O)C1=O` (configuration not stated): the IC50 in the assay with SW-620 (Homo sapiens, SW-620) is 0.068 µM; in the assay with MCF7 [1] (Homo sapiens, MCF7), 0.035 µM.

In the case of `NCCN1C(=O)NC2(CSC3=C2C(=O)c2ccccc2C3=O)C1=O` (stereo in doubt; 11), the IC50 with SW-620 (Homo sapiens, SW-620) was 0.035 µM; in the assay with MCF7 [1] (Homo sapiens, MCF7), 0.022 µM.

For the compound `NCCN1C(=O)NC2(CSC3=C2C(=O)c2ccccc2C3=O)C1=O` (stereo in doubt; (-)-11), the IC50 in the assay with SW-620 (sw-620) was found to be 0.047 µM; in the assay on MCF7 [1] (mcf7), 0.031 µM.

Consider `CCCCN1C(=O)NC2(CSC3=C2C(=O)c2ccccc2C3=O)C1=O` (configuration not stated), for which the IC50 with SW-620 (Homo sapiens, SW-620) worked out at 0.74 µM; with MCF7 [1] (Homo sapiens, MCF7) it was 0.178 µM.

For `COc1cccc2c1C(=O)c1c(O)c3c(c(O)c1C2=O)C[C@@](O)(C(=O)CO)C[C@@H]3O[C@H]1C[C@H](N)[C@H](O)[C@H](C)O1` [DOXORUBICIN], the IC50 with A2780cisR stood at 0.006 µM; in assay [2] it was 0.82 µM; in the assay with SW-620 (Homo sapiens, SW-620) it was 0.178 µM; in the assay on KB it was 0.021 µM; in the assay with A2780 [3], 0.007 µM; in the assay on NCI-H460, 0.01 µM. Further, the concentration for half-maximal inhibition (IC50) in the assay with LoVo worked out at 0.033 µM; in the assay with HEp-2, 0.059 µM; with A549 it was 0.064 µM; in the assay on A2780 [4], 0.29 µM.

Turning to `O=C1C2=C(C(=O)c3ccccc31)C1(CS2)NC(=O)N(CCO)C1=O` (configuration not stated), the IC50 in the assay on SW-620 (Homo sapiens, SW-620) came out at 0.198 µM; with MCF7 [1] (Homo sapiens, MCF7), 0.069 µM.

`CN(C)CCCN1C(=O)NC2(CSC3=C2C(=O)c2ccccc2C3=O)C1=O` (stereo in doubt; (-)-15): the IC50 with SW-620 (sw-620) stood at 0.065 µM; in the assay on MCF7 [1] (mcf7), 0.027 µM.

As for `CN(C)CCN1C(=O)NC2(CSC3=C2C(=O)c2ccccc2C3=O)C1=O` (configuration not stated), the IC50 was 0.057 µM with SW-620 (Homo sapiens, SW-620) and 0.032 µM in the assay on MCF7 [1] (Homo sapiens, MCF7).

In the case of `CN1C(=O)NC2(CSC3=C2C(=O)c2ccccc2C3=O)C1=O` (configuration not stated), the IC50 with SW-620 (Homo sapiens, SW-620) came out at 0.108 µM; in the assay on MCF7 [1] (Homo sapiens, MCF7) it was 0.023 µM.

For `CCN(CC)CCCN1C(=O)NC2(CSC3=C2C(=O)c2ccccc2C3=O)C1=O` (configuration not stated), the IC50 was 0.054 µM in the assay with SW-620 (Homo sapiens, SW-620) and 0.026 µM with MCF7 [1] (Homo sapiens, MCF7).

Consider `CN(C)CCCN1C(=O)NC2(CSC3=C2C(=O)c2ccccc2C3=O)C1=O` (stereo in doubt; 15), for which the IC50 in the assay on A2780cisR is 0.11 µM; in [2] it was 0.25 µM; in the assay on SW-620 (Homo sapiens, SW-620), 0.058 µM; in the assay on KB, 0.1 µM; with MCF7 [1] (Homo sapiens, MCF7) it was 0.019 µM; in the assay on A2780 [3], 0.068 µM. Moreover, the IC50 was found to be 0.26 µM in the assay on NCI-H460; 0.23 µM in the assay on LoVo; 0.17 µM with HEp-2; 0.11 µM in the assay on A549; 0.13 µM in the assay with A2780 [4]; 0.173 µM in the assay with MCF7 [5].

Turning to `CCN(CC)CCN1C(=O)NC2(CSC3=C2C(=O)c2ccccc2C3=O)C1=O` (configuration not stated), the IC50 in the assay on SW-620 (Homo sapiens, SW-620) worked out at 0.05 µM; in the assay on MCF7 [1] (Homo sapiens, MCF7), 0.021 µM.

Consider `NCCN1C(=O)NC2(CSC3=C2C(=O)c2ccccc2C3=O)C1=O` (single isomer, unassigned; (+)), for which the IC50 in the assay on SW-620 (sw-620) came out at 0.034 µM; with MCF7 [1] (mcf7), 0.02 µM.

Take `NCCCN1C(=O)NC2(CSC3=C2C(=O)c2ccccc2C3=O)C1=O` (configuration not stated): the IC50 in the assay with SW-620 (Homo sapiens, SW-620) amounted to 0.052 µM; with MCF7 [1] (Homo sapiens, MCF7), 0.025 µM.

As to `CCN1C(=O)NC2(CSC3=C2C(=O)c2ccccc2C3=O)C1=O` (configuration not stated), the IC50 with SW-620 (Homo sapiens, SW-620) amounted to 0.203 µM; in the assay on MCF7 [1] (Homo sapiens, MCF7) it was 0.116 µM.

Consider `CCC(C)N1C(=O)NC2(CSC3=C2C(=O)c2ccccc2C3=O)C1=O` (configuration not stated), for which the IC50 was determined as 0.562 µM in the assay with SW-620 (Homo sapiens, SW-620) and 0.178 µM in the assay with MCF7 [1] (Homo sapiens, MCF7).

`CN(C)CCCN1C(=O)NC2(CSC3=C2C(=O)c2ccccc2C3=O)C1=O` (single isomer, unassigned; (+)) displayed an IC50 in the assay with SW-620 (sw-620) of 0.06 µM.

On to `CC(C)(C)N1C(=O)NC2(CSC3=C2C(=O)c2ccccc2C3=O)C1=O` (configuration not stated), for which the 50% inhibitory concentration (IC50) turned out to be 0.9 µM with SW-620 (Homo sapiens, SW-620) and 0.331 µM in the assay on MCF7 [1] (Homo sapiens, MCF7).
